Assay [1] can be described thus: SK-BR-3 cell growth inhibitors, pilot screen, 24 h, human (AID 572;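 active = viability at or below 10% of carrier control in both of two separate runs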;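 also: compound exposure lasted between 18 and 24 h rather than exactly 24 h; 100% = carrier-treated control wells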). To be noted: SK-BR-3 viability, CellTiter-Glo luminescence, at 10 µM, stronger effect = lower value.
Assay [2] can be described thus: HUVEC growth inhibition – cell-based, human, primary screen (AID 575).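 Also: 100% = median of untreated cell wells with 0.1% DMSO on each plate.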 To be noted: HUVEC proliferation, CellTiter-Glo luminescence, 72 h; at 10 µM; stronger effect = lower value. In a few lines: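 System: primary human umbilical vein endothelial cells; Quantity: 1250 endothelial cells in each well; Buffer or medium: supplemented EBM, 2% fetal bovine serum; Doses: one dose, 10 µM final, 0.1% DMSO; Incubation: 72 h compound incubation; Technique: ATP-based CellTiter-Glo luminescent read; Evaluation: percent of median DMSO-control luminescence; Controls: vehicle and MePR control wells.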

Assay [3] is described as follows: growth inhibitors of H69AR lung tumor, primary screen, human, duplicate replicates (AID 580;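 active = viability at or under a set limit in both replicates, limit being median viability minus 3 SD, cut at about 48% in these data, passing the limit was not always enough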;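 also: 100% = mean luminescence of untreated wells and 0% = no signal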). To be noted: H69AR lung tumor cells viability, ATP luminescence, 72 h; at 10 µM; stronger effect = lower value.
Assay [4] can be described thus: reversal of MRP1-mediated doxorubicin resistance, pilot screen, H69AR cells, doxorubicin co-treatment (AID 601;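 active = viability loss from added drug above about 55%, and viability with drug at most 40%, in both replicates, limit read from the data, passing the limit was not always enough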). To be noted: CellTiter-Glo, 72 h, at 10 µM; for differential viability (reversal): stronger effect = higher value.
Assay [5] in a line: 384-well plate pilot, post-Golgi transport modulator project, inhibition of yeast transport mutant growth (AID 636; in the data active = inhibition above about 31%). To be noted: absorbance 615 nm, about 18 h, stronger effect = higher value.
Assay [6] in a line: growth suppression of yeast trafficking mutant, preliminary HTS, modulators of trafficking downstream of Golgi apparatus project, 1536-format plate, OD 615 nm (AID 637; in the data active = inhibition above about 30%). To be noted: yeast transport mutant growth, absorbance 615 nm, 18 h; stronger effect = higher value.
Where [7] appears, read: H69AR cells + 2 uM doxorubicin, measured here: viability with 2 uM doxorubicin, stronger effect = lower value.
Setting [8] is: H69AR cells, compound alone cytotoxicity.

The source made the active and inactive calls.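 The calls were made as follows, unless noted: active = viability at or below 30% in both replicate assays; inconclusive = viability at or below 30% in just one of the two assays; inactive = the rest.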

On to `CSc1ccccc1NC(=O)CN(c1ccccc1)S(=O)(=O)N(C)C`, for which the viability was 83% (inactive) in assay [1]; 98.3% (inactive) in assay [2]; 87.7% (inactive) in assay [3]; 85.7% in assay [4] (setting [7]); 87.7% in assay [4] (setting [8]). Moreover, in assay [4] (H69AR cells + 2 uM doxorubicin), the differential viability (reversal) is 2.04% (inactive). Besides, the inhibition was -8.49% (inactive) in assay [5] and 0.18% (inactive) in assay [6].

For the compound `CCOc1ccccc1N1CC(O)=C(c2nc3ccccc3s2)C1=N`, the viability in assay [1] was 97% (inactive); in assay [2] it was 49.4% (inactive); in assay [3], 14.5% (active); in assay [4] (setting [7]), 60.2%; in assay [4] (setting [8]) it was 14.5%. For the same compound, the differential viability (reversal) in assay [4] (H69AR cells + 2 uM doxorubicin) was -45.7% (inactive). Moreover, the inhibition is 1.47% (inactive) in assay [5] and 2.36% (inactive) in assay [6].

For `O=C(O)CCN(CCC(=O)O)c1nnc(SCc2ccccc2)s1`, the viability was 91% (inactive) in assay [1]; 107% (inactive) in assay [2]; 93.6% (inactive) in assay [3]; 86.5% in assay [4] (setting [7]); 93.6% in assay [4] (setting [8]). In addition, in assay [4] (H69AR cells + 2 uM doxorubicin), the differential viability (reversal) was 7.11% (inactive). Also, the inhibition in assay [5] was -6.16% (inactive); in assay [6] it was -3.55% (inactive).

On to `Cc1ccc(CCNC(=O)C2CCC(=O)N2C2CCCC2)cc1` (centres undefined), for which the viability was 79% (inactive) in assay [1]; 99.7% (inactive) in assay [2]; 94.9% (inactive) in assay [3]; 81.9% in assay [4] (setting [7]); 94.9% in assay [4] (setting [8]). Besides, the differential viability (reversal) in assay [4] (H69AR cells + 2 uM doxorubicin) is 13% (inactive). The inhibition in assay [5] was -2.08% (inactive); in assay [6] it was 0% (inactive).

For `CCN(CCCNC(=O)COc1cc(=O)n(CC)c2ccccc12)c1ccccc1`, the viability was 86% (inactive) in assay [1]; 56.9% (inactive) in assay [2]; 74.7% (inactive) in assay [3]; 68.9% in assay [4] (setting [7]); 74.7% in assay [4] (setting [8]). Further, the differential viability (reversal) in assay [4] (H69AR cells + 2 uM doxorubicin) is 5.79% (inactive). For the same compound, the inhibition is -5.32% (inactive) in assay [5] and -4.75% (inactive) in assay [6].

As for `CSc1nnc(-c2ccccc2)n1C`, the viability in assay [1] is 121% (inactive); in assay [2] it was 102% (inactive); in assay [3], 102% (inactive); in assay [4] (setting [7]), 95.5%; in assay [4] (setting [8]) it was 102%. In addition, the differential viability (reversal) in assay [4] (H69AR cells + 2 uM doxorubicin) is 6.17% (inactive). Besides, the inhibition is -8.36% (inactive) in assay [5] and -0.55% (inactive) in assay [6].

Take `C[C@]12CC[C@@H]3c4ccc(O)cc4CC[C@H]3[C@@H]1CCC2=O`: the viability in assay [1] is 120% (inactive); in assay [2] it was 63.4% (inactive); in assay [3] it was 91.8% (inactive); in assay [4] (setting [7]) it was 87.1%; in assay [4] (setting [8]), 91.8%. The differential viability (reversal) in assay [4] (H69AR cells + 2 uM doxorubicin) is 4.7% (inactive). The inhibition in assay [5] was -1.56% (inactive); in assay [6], 0.5% (inactive).

On to `CCOc1ccc(NS(=O)(=O)c2ccc(OCC(=O)N3CCCC3)cc2)cc1`, for which the viability in assay [1] is 92% (inactive); in assay [2], 102% (inactive); in assay [3], 88.7% (inactive); in assay [4] (setting [7]), 85.2%; in assay [4] (setting [8]) it was 88.7%. The differential viability (reversal) in assay [4] (H69AR cells + 2 uM doxorubicin) is 3.44% (inactive). Moreover, the inhibition in assay [5] is 1.51% (inactive); in assay [6], -4.84% (inactive).

For `O=C(CN1CCN(c2nc(-c3ccc(Cl)cc3)cs2)CC1)NCc1ccco1`, the viability in assay [1] was 67% (inactive); in assay [2], 95.6% (inactive); in assay [3], 97.9% (inactive); in assay [4] (setting [7]), 94.8%; in assay [4] (setting [8]), 97.9%. For the same compound, the differential viability (reversal) in assay [4] (H69AR cells + 2 uM doxorubicin) was 3.06% (inactive). Besides, the inhibition in assay [5] was -5.07% (inactive); in assay [6], -2.18% (inactive).

With `O=C1CCc2cc(OCCCCc3nnnn3C3CCCCC3)ccc2N1`, the viability was 98% (inactive) in assay [1]; 78.6% (inactive) in assay [2]; 101% (inactive) in assay [3]; 88.2% in assay [4] (setting [7]); 101% in assay [4] (setting [8]). Besides, the differential viability (reversal) in assay [4] (H69AR cells + 2 uM doxorubicin) was 13% (inactive). The figures for the inhibition in assay [5] and in assay [6] were 1.82% (inactive) and -4% (inactive), respectively.

Turning to `COc1cccc(OCC(=O)Nc2ccccc2C(N)=O)c1`, the viability in assay [1] was 110% (inactive); in assay [2] it was 99.9% (inactive); in assay [3], 97% (inactive); in assay [4] (setting [7]), 83.9%; in assay [4] (setting [8]), 97%. Besides, the differential viability (reversal) in assay [4] (H69AR cells + 2 uM doxorubicin) is 13.1% (inactive). Besides, the inhibition is -1.51% (inactive) in assay [5] and 1.13% (inactive) in assay [6].

For `CCc1nnc(SCc2cn3c(C)cc(C)nc3n2)n1N`, the viability in assay [1] was 96% (inactive); in assay [2], 96.5% (inactive); in assay [3], 108% (inactive); in assay [4] (setting [7]), 92.2%; in assay [4] (setting [8]) it was 108%. For the same compound, the differential viability (reversal) in assay [4] (H69AR cells + 2 uM doxorubicin) is 15.7% (inactive). Further, the inhibition is -1.89% (inactive) in assay [5] and -4.91% (inactive) in assay [6].

Consider `CCOC(=O)c1ccc(NC(=O)CCc2nc(-c3ccc(C)cc3)no2)cc1`, for which the viability was 85% (inactive) in assay [1]; 38% (inactive) in assay [2]; 94.3% (inactive) in assay [3]; 88.8% in assay [4] (setting [7]); 94.3% in assay [4] (setting [8]). Also, the differential viability (reversal) in assay [4] (H69AR cells + 2 uM doxorubicin) was 5.47% (inactive). Besides, the inhibition was -3.29% (inactive) in assay [5] and 3.93% (inactive) in assay [6].

On to `Cc1cccc(NC(=O)CCCCCN2C(=O)c3ccccc3C2=O)n1`, for which the viability in assay [1] is 92% (inactive); in assay [2] it was 105% (inactive); in assay [3] it was 105% (inactive); in assay [4] (setting [7]) it was 102%; in assay [4] (setting [8]), 105%. Besides, the differential viability (reversal) in assay [4] (H69AR cells + 2 uM doxorubicin) is 2.47% (inactive). The results for the inhibition in assay [5] and in assay [6] were -7.12% (inactive) and 5.45% (inactive), respectively.

Consider `c1ccc(-c2ccc(-c3ccccn3)nn2)nc1`, for which the viability is 112% (inactive) in assay [1]; 55.3% (inactive) in assay [2]; 59.4% (inactive) in assay [3]; 69.5% in assay [4] (setting [7]); 59.4% in assay [4] (setting [8]). The differential viability (reversal) in assay [4] (H69AR cells + 2 uM doxorubicin) was -10.1% (inactive). Also, the results for the inhibition in assay [5] and in assay [6] were -6.27% (inactive) and -0.63% (inactive), respectively.

On to `CC(CCc1ccccc1)NC(=O)CSc1nc(N)cc(N)n1` (centres undefined), for which the viability in assay [1] was 114% (inactive); in assay [2], 96.6% (inactive); in assay [3] it was 94.7% (inactive); in assay [4] (setting [7]), 90%; in assay [4] (setting [8]), 94.7%. Also, in assay [4] (H69AR cells + 2 uM doxorubicin), the differential viability (reversal) is 4.75% (inactive). Further, the results for the inhibition in assay [5] and in assay [6] were -0.68% (inactive) and -1.45% (inactive), respectively.

For the compound `Cc1ccc2cc(C(c3nnnn3C3CCCC3)N3CCN(c4ccc(F)cc4)CC3)c(=O)[nH]c2c1` (centres undefined), the viability in assay [1] is 93% (inactive); in assay [2], 101% (inactive); in assay [3], 67.6% (inactive); in assay [4] (setting [7]), 59.6%; in assay [4] (setting [8]) it was 67.6%. For the same compound, the differential viability (reversal) in assay [4] (H69AR cells + 2 uM doxorubicin) is 8.08% (inactive). For the same compound, the inhibition in assay [5] was -5.6% (inactive); in assay [6], 1.27% (inactive).

Take `Cn1cnc2c1c(=O)[nH]c(=O)n2C`: the viability in assay [1] is 108% (inactive); in assay [2], 85.7% (inactive); in assay [3], 96.1% (inactive); in assay [4] (setting [7]), 96.8%; in assay [4] (setting [8]), 96.1%. Moreover, in assay [4] (H69AR cells + 2 uM doxorubicin), the differential viability (reversal) was -0.7% (inactive). Also, the figures for the inhibition in assay [5] and in assay [6] were -0.91% (inactive) and 6.33% (inactive), respectively.

(Values after PubChem BioAssay.)
